Results on 17 compounds are retold here after ChEMBL document CHEMBL1149111, “Design and synthesis of a fluoroindolocarbazole series as selective topoisomerase I active agents. Discovery of water-soluble 3,9-difluoro-12,13-dihydro-13-[6-amino-beta-D-glucopyranosyl]-5H,13H-benzo[b]- thienyl[2,3-a]pyrrolo[3,4-c]carbazole- 5,7(6H)-dione (BMS-251873) with curative antitumor …” (J Med Chem, 2004).

pIC50: −log10 of the molar value.

Data set [1] has as its target T1, DNA topoisomerase 1 (Homo sapiens) (UniProt P11387).
T1 sequence (whole entry): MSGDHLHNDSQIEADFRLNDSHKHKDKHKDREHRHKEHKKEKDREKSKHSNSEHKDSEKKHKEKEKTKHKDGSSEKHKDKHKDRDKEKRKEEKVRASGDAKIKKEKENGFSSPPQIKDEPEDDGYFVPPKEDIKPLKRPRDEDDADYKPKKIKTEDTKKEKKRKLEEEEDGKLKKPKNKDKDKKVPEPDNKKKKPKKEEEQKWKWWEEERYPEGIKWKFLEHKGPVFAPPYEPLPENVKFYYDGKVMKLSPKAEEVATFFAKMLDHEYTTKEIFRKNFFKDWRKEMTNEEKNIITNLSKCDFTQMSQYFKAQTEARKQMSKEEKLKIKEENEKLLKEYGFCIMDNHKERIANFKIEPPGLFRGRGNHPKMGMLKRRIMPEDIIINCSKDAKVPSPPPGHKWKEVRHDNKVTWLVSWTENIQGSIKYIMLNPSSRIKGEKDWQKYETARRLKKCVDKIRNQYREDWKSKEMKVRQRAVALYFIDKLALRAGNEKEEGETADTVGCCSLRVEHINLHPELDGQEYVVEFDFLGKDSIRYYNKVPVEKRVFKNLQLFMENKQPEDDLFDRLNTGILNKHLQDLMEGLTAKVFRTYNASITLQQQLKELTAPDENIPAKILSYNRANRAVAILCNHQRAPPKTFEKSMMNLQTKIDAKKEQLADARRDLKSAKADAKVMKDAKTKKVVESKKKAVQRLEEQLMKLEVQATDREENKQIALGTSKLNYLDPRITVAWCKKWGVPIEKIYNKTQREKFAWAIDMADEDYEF
Kind of data set: Ratio of effective concentration for inducing single strand breaks in the DNA substrate by topoisomerase I compared to camptothecin. The method, boiled down:
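Topoisomerase I-mediated single-strand breaks in DNA substrate assayed by a modified Hsiang protocol; median effective concentration (EC50) for break induction divided by camptothecin EC50 measured in the same experiment.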

A short description of data set [2]: Ratio for cytotoxicity against camptothecin resistant P388/CPT45 cells to that of parental P388 cells. The class given is functional, Mus musculus. In a few lines:
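Cytotoxicity after 3-day continuous exposure by tetrazolium dye conversion, read at 450 nm, in camptothecin-resistant P388/CPT45 cells and parental P388 cells; value is IC50 in P388/CPT45 divided by IC50 in P388.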

Another data set relates to P388. The data set can be described thus: In vitro cytotoxic concentration against P388 murine leukemia cells was determined. The class given is functional, cell-based. Particulars: Mus musculus. The method, boiled down: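 P388 murine leukemia cells exposed continuously to compound for 3 days; proliferation measured by soluble tetrazolium/formazan conversion (absorbance 450 nm). IC50 = concentration reducing absorbance to 50% of untreated control cells; reported as mean.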

A short description of data set [3]: Plasma clearance at 5 mg/Kg. Particulars: mouse. The class given is ADME, organism-based.
Data set [4] concerns Mus musculus. The data set can be described thus: Inhibitory concentration of compound was determined after intravenous administration in mice after 8 hours of exposure at 5 mg/Kg. The class given is ADME, organism-based.
Data set [5] in a line: Half life of compound was determined in plasma of mice at 5 mg/Kg. The class given is ADME, organism-based. The note with it: mouse.
For data set [6], the system named is Mus musculus. The data set can be described thus: Area under curve was determined for the compound at 5 mg/Kg. The note with it: in vivo. The class given is ADME, organism-based.
Data set [7] is described as follows: Volume of distribution of compound in plasma was determined at 5 mg/Kg. The class given is ADME, organism-based. Particulars: mouse, read-out: Vds.
Data set [8] deals with Mus musculus. Kind of data set: Inhibitory concentration of compound was determined after intravenous administration in mice after 8 hours of exposure at 24 mg/Kg. The class given is ADME, organism-based.
Data set [9] in a line: Volume of distribution of compound in plasma was determined at 24 mg/Kg. The class given is ADME, organism-based. The note with it: mouse, read-out: Vds.
The nature of data set [10]: Plasma clearance at 24 mg/Kg. The class given is ADME, organism-based. Particulars: mouse.
The nature of data set [11]: Half life of compound was determined in plasma of mice at 24 mg/Kg. The class given is ADME, organism-based. Particulars: mouse.
Data set [12] relates to Mus musculus. Kind of data set: Area under curve was determined for the compound at 24 mg/Kg. The class given is ADME, organism-based. Particulars: in vivo.

What is called pIC50 is the negative decadic logarithm of the IC50, by convention in mol/L. A lower pIC50 goes with a large IC50. Take `NN1C(=O)c2c(c3c4cc(F)ccc4n(C4OC(CO)C(O)C(O)C4O)c3c3[nH]c4ccc(F)cc4c23)C1=O` (stereo not given): the Ratio in [1] was found to be 0.22; in data set [2], 196.9. The compound further had a negative-log IC50 (pIC50) in the data set on P388 of 7.70.
Turning to `O=C1NC(=O)c2c1c1c3ccc(F)cc3[nH]c1c1c2c2ccccc2n1C1OC(CO)C(O)C(O)C1O` (stereo not given), the figures for the Ratio in [1] and in data set [2] were above 200 and 11.4, respectively. The compound further showed a pIC50 with P388 of 7.01.
With `O=C1NC(=O)c2c1c1c3ccc(F)cc3[nH]c1c1c2c2ccc(F)cc2n1C1OC(CO)C(O)C(O)C1O` (stereo not given), the Ratio in data set [1] was 2; in data set [2], 8.7. In addition, in the data set with P388, the pIC50 was 6.59.
With `O=C1NC(=O)c2c1c1c3ccccc3[nH]c1c1c2c2cc(F)ccc2n1C1OC(CO)C(O)C(O)C1O` (stereo not given), the Ratio in data set [1] is 6.6; in [2] it was above 9.5. This compound also had a pIC50 in the data set with P388 of 5.98.
For `O=C1c2c(c3c4cc(F)ccc4n(C4OC(CO)C(O)C(O)C4O)c3c3[nH]c4ccc(F)cc4c23)C(=O)N1O` (stereo not given), the Ratio in data set [1] amounted to 0.08; in data set [2], 19.6. Also, in the data set with P388, the pIC50 is 7.46.
The matching figures for `CN1C(=O)c2c(c3c4cc(F)ccc4n(C4OC(CO)C(O)C(O)C4O)c3c3[nH]c4ccc(F)cc4c23)C1=O` (stereo not given): 1, above 10.8 and 6.06.
In general, clearance refers to the rate of elimination divided by the concentration. A high value points to efficient removal. As usually defined, the half-life is the time in which the quantity being followed falls by half. A higher half-life goes with slow decline. With `O=C1NC(=O)c2c1c1c3cc(F)ccc3sc1c1c2c2cc(F)ccc2n1C1OC(CO)C(O)C(O)C1O` (stereo not given), the values for the Ratio in data set [1] and in data set [2] were 0.09 and 232.5, respectively. The same compound registered a clearance in data set [3] of 9.33 mL/min/kg. Moreover, the results for the pIC50 with Mus musculus [4] and in the data set on P388 were 6.82 and 8.00, respectively. Besides, the half-life in data set [5] is 7.6 h. The compound also displayed an AUC in the data set on Mus musculus [6] of 0.068 uM hr ml-1. The Vd in data set [7] was found to be 1.27 L/kg.
For `CN1C(=O)c2c(c3c4cc(F)ccc4n(C4OC(CO)C(O)C(O)C4O)c3c3sc4ccc(F)cc4c23)C1=O` (stereo not given), the Ratio in data set [1] was determined as 0.48; in data set [2], 14.1. In the data set on P388, this compound had a pIC50 of 6.63.
On the same counts, the results for `O=C1NC(=O)c2c1c1c3cc(F)ccc3[nH]c1c1c2c2ccccc2n1C1OC(CO)C(O)C(O)C1O` (stereo not given) are 1.7, 31.7 and 7.00.
The matching figures for `O=C1NC(=O)c2c1c1c3cc(F)c(F)cc3[nH]c1c1c2c2cc(F)c(F)cc2n1C1OC(CO)C(O)C(O)C1O` (stereo not given): 0.69, 67.1 and 8.15.
The matching figures for `O=C1NC(=O)c2c1c1c3cc(F)ccc3oc1c1c2c2cc(F)ccc2n1C1OC(CO)C(O)C(O)C1O` (stereo not given): 0.27, 63.7 and 6.94.
Turning to `O=C1NC(=O)c2c1c1c3ccccc3[nH]c1c1c2c2ccc(F)cc2n1C1OC(CO)C(O)C(O)C1O` (stereo not given), the figures for the Ratio in data set [1] and in data set [2] were 3.1 and 4.6, respectively. The same compound showed a pIC50 in the data set with P388 of 6.41.
On the same counts, the results for `Cn1c2cc(F)c(F)cc2c2c3c(c4c5cc(F)c(F)cc5n(C5OC(CO)C(O)C(O)C5O)c4c21)C(=O)NC3=O` (stereo not given) are above 600, above 1 and below 5.06.
As for `O=C1NC(=O)c2c1c1c3ccccc3sc1c1c2c2cc(F)ccc2n1C1OC(CO)C(O)C(O)C1O` (stereo not given), the Ratio is 2.2 in [1] and above 51.3 in data set [2]. In the data set with P388, this compound had a negative logarithm of the IC50 (pIC50) of 6.81.
Turning to `O=C1NC(=O)c2c1c1c3cccc(Cl)c3[nH]c1c1c2c2cccc(Cl)c2n1C1OC(CO)C(O)C(O)C1O` (stereo not given), the values for the Ratio in [1] and in [2] were above 500 and 1.26, respectively. In the data set with P388, this compound gave a negative-log IC50 (pIC50) of 6.27.
For the compound `O=C1NC(=O)c2c1c1c3cc(F)ccc3[nH]c1c1c2c2cc(F)ccc2n1C1OC(CO)C(O)C(O)C1O` (stereo not given), the Ratio in data set [1] worked out at 0.22; in data set [2], 182.7. The negative-log IC50 (pIC50) in the data set on Mus musculus [8] is 6.07. Further, the Vd in data set [9] was 0.1 L/kg. The compound further gave a clearance in data set [10] of 3.6 mL/min/kg. Further, the half-life in data set [11] is 1.6 h. The compound also came in with an AUC in the data set with Mus musculus [12] of 0.17 uM hr ml-1.
On to `O=C1NC(=O)c2c1c1c3ccccc3oc1c1c2c2cc(F)ccc2n1C1OC(CO)C(O)C(O)C1O` (stereo not given), for which the figures for the Ratio in data set [1] and in data set [2] were 1.5 and 13.6, respectively. The compound also had a negative logarithm of the IC50 (pIC50) in the data set with P388 of 6.28.
